Measurements as given in ChEMBL document CHEMBL3425495, “Perturbation of the c-Myc-Max protein-protein interaction via synthetic α-helix mimetics” (J Med Chem, 2015).
The source made the active and inactive calls. The rule behind the calls is not given here.

What was measured:
HeLa = assay: Antiproliferative activity against human HeLa cells after 3 days by MTT assay; assay type: functional, cell-based; details: 72 h
Method in brief: (§1)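 Cells at >90% viability seeded at 2×10³ cells/well in fresh growth medium with 10-point serial dilutions of compound; 3-day incubation; viability by MTT, relative to untreated cells; each point in at least triplicate; IC50 from dose–response. HO15.19-wt-Myc are myc−/− rat fibroblasts with c-Myc restored by stable retroviral transduction.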

c-Myc/Max [1] = molecular target: T1, c-Myc/Max (Homo sapiens, UniProt P01106+P61244); assay: Inhibition of human recombinant His-tagged c-Myc-Max(S) heterodimer binding to DNA at 3.1 to 50 uM after 30 mins by SPR analysis in presence of biotinylated E-box-containing oligonucleotides; assay type: protein-complex assay
[2] = molecular target: Nuclear factor NF-kappa-B complex (Homo sapiens) (UniProt Q00653+P19838+Q04206); assay: Inhibition of NFkappaB binding site (unknown origin) expressed in human HeLa cells assessed as inhibition of luciferase after 6 hrs; assay type: cell-based
Method in brief: (§2)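 HeLa cells stably carrying a labile luciferase under a minimal promoter with triplicated c-Myc or NF-κB sites, methotrexate-amplified; 10⁶ cells seeded, next day compound for 6 h; lysates assayed in triplicate, normalised to protein, background (mutant-site line) subtracted, expressed relative to untreated cells (100%); mean ± 1 standard error.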

c-Myc/Max [3] = molecular target: T1, c-Myc/Max; assay: Inhibition of heterodimerization of human recombinant His-tagged c-Myc-Max(S) compound treated for 20 mins with c-Myc and followed by added Max(S) at 3.1 to 50 uM after 30 mins by SPR analysis in presence of biotinylated E-box-containing oligonucleotides; assay type: protein-complex assay
[4] = Antiproliferative activity against human H460 cells after 3 days by MTT assay; assay type: functional, cell-based; details: NCI-H460, 72 h; method in brief: as §1
[5] = Cell cycle arrest in human HL60 cells assessed as accumulation at S phase at 10 uM after 24 hrs by propidium iodide staining-based flow cytometric analysis (reference value: 58.4%); assay type: functional; details: HL-60
c-Myc/Max [6] = molecular target: T1, c-Myc/Max; assay: Binding affinity to human recombinant 15N labeled c-Myc-Max(S) heterodimer assessed as chemical shift up to 100 uM by NMR spectroscopy; assay type: protein-complex assay
[7] = Cell cycle arrest in human HL60 cells assessed as accumulation at G2/M phase at 15 uM after 24 hrs by propidium iodide staining-based flow cytometric analysis (reference value: 10.3%); assay type: functional; details: HL-60
[8] = Antiproliferative activity against human ANBL-6 cells after 3 days by MTT assay; assay type: functional, cell-based; details: ANBL-6, 72 h; method in brief: as §1
[9] = Antiproliferative activity against rat HO15.19-wt-Myc cells after 3 days by MTT assay; assay type: functional, cell-based; details: HO15.19, 72 h; method in brief: as §1
[10] = Antiproliferative activity against human JJN-3 cells after 3 days by MTT assay; assay type: functional, cell-based; details: JJN-3, 72 h; method in brief: as §1
[11] = Cell cycle arrest in human HL60 cells assessed as accumulation at S phase at 15 uM after 24 hrs by propidium iodide staining-based flow cytometric analysis (reference value: 58.4%); assay type: functional; details: HL-60
[12] = Cell cycle arrest in human HL60 cells assessed as accumulation at G2/M phase at 10 uM after 24 hrs by propidium iodide staining-based flow cytometric analysis (reference value: 10.3%); assay type: functional; details: HL-60
[13] = Antiproliferative activity against human KJON cells after 3 days by MTT assay; assay type: functional, cell-based; details: 72 h; method in brief: as §1
[14] = molecular target: Protein max (Homo sapiens) (UniProt P61244); assay: Binding affinity to human recombinant 15N labeled Max(S) homodimer assessed as chemical shift up to 100 uM by NMR spectroscopy
c-Myc/Max [15] = molecular target: T1, c-Myc/Max; assay: Induction of dissociation of […]-Max in human HL60 cells at 10 to 30 uM after 6 hrs by Co-immunoprecipitation (Co-IP) assay; assay type: cell-based; details: HL-60
Method in brief: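 About 5×10⁶ HL60 cells exposed 6 h to compound or DMSO; lysed in IP buffer; 300 µg cleared lysate immunoprecipitated overnight at 4 °C with anti-Max (1:200) and protein G-Sepharose; 10% SDS-PAGE, immunoblot with anti-c-Myc 9E10 (1:1000); input lysate kept for comparison.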

[16] = Antiproliferative activity against human U266 cells after 3 days by MTT assay; assay type: functional, cell-based; details: U-266, 72 h; method in brief: as §1
[17] = Antiproliferative activity against human IH-1 cells after 3 days by MTT assay; assay type: functional, cell-based; details: IH-1, 72 h; method in brief: as §1
[18] = Antiproliferative activity against human INA-6 cells after 3 days by MTT assay; assay type: functional, cell-based; details: INA-6, 72 h; method in brief: as §1
Daudi = assay: Antiproliferative activity against c-Myc-overexpressing human Daudi cells after 3 days by MTT assay; assay type: functional, cell-based; details: 72 h; method in brief: as §1
[19] = Cell cycle arrest in human HL60 cells assessed as accumulation at G0/G1 phase at 10 uM after 24 hrs by propidium iodide staining-based flow cytometric analysis (reference value: 31.2%); assay type: functional; details: HL-60
[20] = molecular target: Myc proto-oncogene protein (Homo sapiens) (UniProt P01106); assay: Inhibition of wild type c-Myc binding site (unknown origin) expressed in human HeLa cells assessed as inhibition of luciferase after 6 hrs; assay type: cell-based; method in brief: as §2
[21] = Cell cycle arrest in human HL60 cells assessed as accumulation at G0/G1 phase at 15 uM after 24 hrs by propidium iodide staining-based flow cytometric analysis (reference value: 31.2%); assay type: functional; details: HL-60
c-Myc/Max [22] = molecular target: T1, c-Myc/Max; assay: Disruption of human recombinant c-Myc-Max/DNA (unknown origin) binding assessed as complex level by electrophoretic mobility shift assay relative to control; assay type: protein-complex assay
Method in brief: (§3)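 Recombinant c-Myc 353–437 bHLH-ZIP with full-length Max(S), or Max(L) alone, from E. coli (His₆ removed by TEV), each 30 nM, with 30 nM HEX-labelled double-stranded oligonucleotide bearing a c-Myc site; buffer 1× PBS pH 7.3, 1 mM EDTA, 0.1% NP40, 5% glycerol, 1 mM DTT, 400 µg/mL BSA; complex level relative to DMSO control; three independent EMSAs.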

c-Myc/Max [23] = molecular target: T1, c-Myc/Max; assay: Disruption of human recombinant c-Myc-Max(S)/DNA (unknown origin) binding assessed as complex level at 100 uM by electrophoretic mobility shift assay relative to control; assay type: protein-complex assay; method in brief: as §3
HEK293 = assay: Antiproliferative activity against human HEK293 cells after 3 days by MTT assay; assay type: functional, cell-based; details: HEK293, 72 h; method in brief: as §1
NCI-H460 = assay: Induction of neutral lipid accumulation in human H460 cells assessed as ratio of mean florescent intensity of compound treated to control cells at 40 uM after 48 hrs by flow cytometry; assay type: functional
Method in brief: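 Sub-confluent H460 cells given compound 48 h; trypsinised, washed, stained 30 min at ambient temperature with BODIPY […]/503 (stock 50 µg/ml, 0.9 ml added to 0.1 ml cells); flow cytometry of ≥10⁴ events; mean fluorescence of treated over untreated cells; biological triplicates, ± one standard error.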

c-Myc/Max [24] = molecular target: T1, c-Myc/Max; details: 6.3 to 50 uM
c-Myc/Max [25] = molecular target: T1, c-Myc/Max; details: 6.3 to 50 uM; remark: listed apart in the source

T1 sequence (P01106 whole entry): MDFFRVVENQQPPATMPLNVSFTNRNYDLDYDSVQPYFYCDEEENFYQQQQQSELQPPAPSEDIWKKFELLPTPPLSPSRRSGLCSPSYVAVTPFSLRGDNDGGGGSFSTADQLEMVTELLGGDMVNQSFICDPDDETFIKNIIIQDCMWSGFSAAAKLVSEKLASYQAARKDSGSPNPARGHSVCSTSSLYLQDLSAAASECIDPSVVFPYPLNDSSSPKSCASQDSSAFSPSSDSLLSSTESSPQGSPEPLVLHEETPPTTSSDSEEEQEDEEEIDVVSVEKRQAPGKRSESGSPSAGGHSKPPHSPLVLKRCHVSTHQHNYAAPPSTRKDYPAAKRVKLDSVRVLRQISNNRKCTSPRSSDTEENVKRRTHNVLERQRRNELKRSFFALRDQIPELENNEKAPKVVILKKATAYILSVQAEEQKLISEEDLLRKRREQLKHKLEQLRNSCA
T1 sequence (P61244 whole entry): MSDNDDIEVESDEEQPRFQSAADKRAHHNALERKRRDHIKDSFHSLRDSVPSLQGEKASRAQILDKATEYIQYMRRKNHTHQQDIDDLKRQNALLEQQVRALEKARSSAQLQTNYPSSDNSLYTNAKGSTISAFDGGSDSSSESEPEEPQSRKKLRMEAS
Chain of Nuclear factor NF-kappa-B complex (Homo sapiens) (P19838 whole entry, looked up): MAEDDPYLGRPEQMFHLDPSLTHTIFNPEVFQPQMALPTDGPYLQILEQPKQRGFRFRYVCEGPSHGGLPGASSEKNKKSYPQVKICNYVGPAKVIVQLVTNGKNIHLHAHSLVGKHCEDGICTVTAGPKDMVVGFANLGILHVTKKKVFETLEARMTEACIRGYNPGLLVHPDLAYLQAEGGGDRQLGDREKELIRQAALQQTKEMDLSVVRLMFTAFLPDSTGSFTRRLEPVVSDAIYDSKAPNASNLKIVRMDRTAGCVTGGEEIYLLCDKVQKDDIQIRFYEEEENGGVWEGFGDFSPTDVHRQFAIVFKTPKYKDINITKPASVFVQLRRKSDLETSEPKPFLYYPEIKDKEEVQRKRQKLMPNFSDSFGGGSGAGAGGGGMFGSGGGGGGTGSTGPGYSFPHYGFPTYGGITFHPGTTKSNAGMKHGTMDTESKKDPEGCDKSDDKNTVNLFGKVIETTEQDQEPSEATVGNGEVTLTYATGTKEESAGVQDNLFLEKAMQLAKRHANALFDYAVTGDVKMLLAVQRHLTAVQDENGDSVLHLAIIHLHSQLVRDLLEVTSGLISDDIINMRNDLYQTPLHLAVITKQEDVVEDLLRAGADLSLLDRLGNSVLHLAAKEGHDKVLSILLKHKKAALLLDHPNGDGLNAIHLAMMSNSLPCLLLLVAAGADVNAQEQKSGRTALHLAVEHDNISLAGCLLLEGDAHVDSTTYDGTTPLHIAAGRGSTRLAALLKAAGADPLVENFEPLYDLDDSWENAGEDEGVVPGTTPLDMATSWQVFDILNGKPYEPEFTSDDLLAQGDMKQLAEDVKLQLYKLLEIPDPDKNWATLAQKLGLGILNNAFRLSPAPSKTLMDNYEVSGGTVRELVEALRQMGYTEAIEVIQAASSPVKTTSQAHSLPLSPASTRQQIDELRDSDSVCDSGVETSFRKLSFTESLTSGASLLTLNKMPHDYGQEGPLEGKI
Chain of Nuclear factor NF-kappa-B complex (Homo sapiens) (Q00653 whole entry, looked up): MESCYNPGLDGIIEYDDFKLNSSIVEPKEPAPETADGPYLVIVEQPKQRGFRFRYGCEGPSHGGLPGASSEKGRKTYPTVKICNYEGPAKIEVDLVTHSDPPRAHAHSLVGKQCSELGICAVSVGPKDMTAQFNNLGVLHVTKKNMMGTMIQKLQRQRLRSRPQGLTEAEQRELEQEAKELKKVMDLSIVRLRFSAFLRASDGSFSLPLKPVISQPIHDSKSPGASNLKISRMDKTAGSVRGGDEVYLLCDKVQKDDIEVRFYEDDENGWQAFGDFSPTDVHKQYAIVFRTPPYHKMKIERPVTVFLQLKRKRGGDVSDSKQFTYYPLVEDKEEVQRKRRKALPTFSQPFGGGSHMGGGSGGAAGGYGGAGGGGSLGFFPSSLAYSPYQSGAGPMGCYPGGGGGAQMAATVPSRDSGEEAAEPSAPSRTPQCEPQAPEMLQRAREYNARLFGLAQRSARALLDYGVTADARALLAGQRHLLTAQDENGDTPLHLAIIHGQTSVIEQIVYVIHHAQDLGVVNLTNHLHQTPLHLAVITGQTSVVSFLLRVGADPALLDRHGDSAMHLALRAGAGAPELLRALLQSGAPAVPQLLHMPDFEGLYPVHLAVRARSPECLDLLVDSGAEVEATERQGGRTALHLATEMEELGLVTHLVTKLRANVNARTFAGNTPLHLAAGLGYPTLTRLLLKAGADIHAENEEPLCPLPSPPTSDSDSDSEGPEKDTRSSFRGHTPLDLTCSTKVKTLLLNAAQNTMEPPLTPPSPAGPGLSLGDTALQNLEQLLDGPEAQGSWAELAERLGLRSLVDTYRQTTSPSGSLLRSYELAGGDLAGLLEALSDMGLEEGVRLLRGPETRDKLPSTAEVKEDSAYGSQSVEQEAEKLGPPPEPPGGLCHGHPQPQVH
Chain of Nuclear factor NF-kappa-B complex (Homo sapiens) (Q04206 whole entry, looked up): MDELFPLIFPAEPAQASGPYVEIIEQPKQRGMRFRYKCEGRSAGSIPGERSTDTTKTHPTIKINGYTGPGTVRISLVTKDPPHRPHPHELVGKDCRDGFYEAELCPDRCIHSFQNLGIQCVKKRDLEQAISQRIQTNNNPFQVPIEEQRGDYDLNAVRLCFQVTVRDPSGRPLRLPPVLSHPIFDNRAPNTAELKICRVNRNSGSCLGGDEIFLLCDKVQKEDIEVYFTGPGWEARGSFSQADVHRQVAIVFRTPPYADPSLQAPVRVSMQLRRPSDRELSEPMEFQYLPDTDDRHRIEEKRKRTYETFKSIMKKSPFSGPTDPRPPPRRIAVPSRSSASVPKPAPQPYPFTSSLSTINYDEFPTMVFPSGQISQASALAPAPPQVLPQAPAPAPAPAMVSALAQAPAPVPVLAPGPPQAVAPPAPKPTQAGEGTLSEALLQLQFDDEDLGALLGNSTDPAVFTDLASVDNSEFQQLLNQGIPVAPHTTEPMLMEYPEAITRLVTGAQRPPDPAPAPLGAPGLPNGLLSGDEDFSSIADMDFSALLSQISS
Chain of Protein max (Homo sapiens) (P61244 whole entry): as the sequence (P61244 whole entry) above
Chain of Myc proto-oncogene protein (Homo sapiens) (P01106 whole entry): as the sequence (P01106 whole entry) above

In the case of `CC(C)COc1cc(C(=O)O)ccc1NC(=O)c1ccc([N+](=O)[O-])c(OCc2cccc3ccccc23)c1`, the IC50 (HeLa) is reported as 10.8 µM, the inhibition (c-Myc/Max [1]) is reported as “Active” and the inhibition [2] is reported as “inactive”. For the same compound, the inhibition (c-Myc/Max [3]) was “Active”, the IC50 [4] was 15.9 µM and the Activity [5] was 47.9%. It also gave a Kd (c-Myc/Max [6]) of 13 µM, an Activity [7] of 5.64% and an IC50 [8] of 35.6 µM. It also gave an IC50 [9] of 14.1 µM, an IC50 [10] of 15.7 µM and an Activity [11] of 23.3%. For the same compound, the Activity [12] was 0.77%, the IC50 [13] was 23 µM and the Activity [14] was “inactive”. The Activity (c-Myc/Max [15]) was “inactive”, the IC50 [16] was 46 µM and the IC50 [17] was 20.6 µM. It also gave an IC50 [18] of 18.1 µM, an IC50 (Daudi) of 9.5 µM and an Activity [19] of 51.4%. For the same compound, the inhibition [20] was “Dose-dependent effect”, the Activity [21] was 71% and the IC50 (c-Myc/Max [22]) was 11.6 µM. For the same compound, the Activity (c-Myc/Max [23]) was 0% and the IC50 (HEK293) was 10.4 µM.
For `O=[N+]([O-])c1ccc(Nc2ccccc2-c2ccccc2)c2nonc12`, the Ratio (NCI-H460) was 1.4, the inhibition (c-Myc/Max [24]) was “Active” and the inhibition (c-Myc/Max [25]) was “Active”.
